The values that follow come from ChEMBL document CHEMBL4402595, “Discovery of Orally Bioavailable Chromone Derivatives as Potent and Selective BRD4 Inhibitors: Scaffold Hopping, Optimization, and Pharmacological Evaluation” (J Med Chem, 2020).

The source made the active and inactive calls. No cut-off for these calls is given here.

In series [1] the target is T1, Bromodomain-containing protein 4 (Homo sapiens, UniProt O60885). Description: Inhibition of BRD4 in poly(I:C)-stimulated human SAECs TLR3-inducible IL-6 gene expression pre-incubated for 24 hrs before poly(I:C) stimulation for 4 hrs by qRT-PCR analysis. Background: In qPCR the cycle at which signal appears reflects the starting amount.
Series [2] has as its target T1, Bromodomain-containing protein 4. Description: Inhibition of BRD4 in poly(I:C)-stimulated human SAECs assessed as reduction in H3K122Ac levels at 10 uM pre-incubated for 24 hrs before poly(I:C) stimulation for 4 hrs by immunofluorescence staining.
The target of series [3] is Bromodomain-containing protein 2 (Homo sapiens, UniProt P25440). In words: Binding affinity to recombinant BRD2 BD2 (unknown origin) incubated for 1 hr by TR-FRET assay. (In TR-FRET formats the signal depends on donor and acceptor labels being close together.)
Series [4] concerns the target T1, Bromodomain-containing protein 4. In words: Inhibition of BRD4 in poly(I:C)-stimulated human SAECs TLR3-inducible IL-6 gene expression at 10 uM pre-incubated for 24 hrs before poly(I:C) stimulation for 4 hrs by qRT-PCR analysis relative to control.
Series [5] shares this target. In words: Inhibition of BRD4 in poly(I:C)-stimulated human SAECs TLR3-inducible CIG5 gene expression pre-incubated for 24 hrs before poly(I:C) stimulation for 4 hrs by qRT-PCR analysis.
A further series concerns the target T2, CYP2B6 (Homo sapiens, UniProt P20813).
T2 sequence (P20813 whole entry): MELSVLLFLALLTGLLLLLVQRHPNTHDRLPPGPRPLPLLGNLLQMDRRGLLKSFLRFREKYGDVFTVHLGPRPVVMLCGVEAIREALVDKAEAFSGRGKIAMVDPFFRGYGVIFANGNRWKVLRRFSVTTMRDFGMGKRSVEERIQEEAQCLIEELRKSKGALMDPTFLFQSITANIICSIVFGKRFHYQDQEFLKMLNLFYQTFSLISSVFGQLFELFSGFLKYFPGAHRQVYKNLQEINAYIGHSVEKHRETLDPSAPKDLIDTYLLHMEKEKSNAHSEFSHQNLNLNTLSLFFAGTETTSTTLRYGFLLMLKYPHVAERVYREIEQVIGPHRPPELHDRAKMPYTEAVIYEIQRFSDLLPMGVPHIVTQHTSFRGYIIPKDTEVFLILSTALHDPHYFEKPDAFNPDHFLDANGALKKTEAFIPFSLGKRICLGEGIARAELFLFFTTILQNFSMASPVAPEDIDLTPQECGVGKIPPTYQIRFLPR
Description: Inhibition of CYP2B6 (unknown origin) at 10 uM relative to control. The class given is ADME.

A further series deals with CYP3A4 (Homo sapiens, UniProt P08684). In words: Inhibition of CYP3A4 (unknown origin) at 10 uM using testosterone substrate relative to control. As to conditions: probe testosterone. In kind it is ADME. In a few lines: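 The CYP3A4 assay was run with midazolam or with testosterone as substrate.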
For a further series, the target named is CYP2C19 (Homo sapiens, UniProt P33261). Description: Inhibition of CYP2C19 (unknown origin) at 10 uM relative to control. The class given is ADME.
Series [6] has as its target Voltage-gated inwardly rectifying potassium channel KCNH2 (Homo sapiens, UniProt Q12809). Description: Inhibition of human ERG.
Series [7] in a line: Unbound fraction in mouse plasma at 2 uM. In kind it is ADME, cell-free.
A further series concerns the target T3, CYP1A2 (Homo sapiens, UniProt P05177).
T3 sequence (P05177 whole entry): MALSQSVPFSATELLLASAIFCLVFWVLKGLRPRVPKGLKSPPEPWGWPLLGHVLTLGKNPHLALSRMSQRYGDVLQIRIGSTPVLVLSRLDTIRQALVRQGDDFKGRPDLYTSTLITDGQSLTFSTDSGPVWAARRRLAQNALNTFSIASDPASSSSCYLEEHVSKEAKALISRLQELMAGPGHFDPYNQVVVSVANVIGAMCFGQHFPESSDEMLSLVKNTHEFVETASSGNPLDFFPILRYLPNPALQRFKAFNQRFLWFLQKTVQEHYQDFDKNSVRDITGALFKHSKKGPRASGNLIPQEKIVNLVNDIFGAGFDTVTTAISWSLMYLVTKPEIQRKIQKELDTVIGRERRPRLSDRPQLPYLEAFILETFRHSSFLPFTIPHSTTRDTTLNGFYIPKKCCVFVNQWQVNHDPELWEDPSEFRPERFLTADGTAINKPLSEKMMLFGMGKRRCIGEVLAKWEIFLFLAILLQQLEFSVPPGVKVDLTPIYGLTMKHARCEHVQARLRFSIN
Description: Inhibition of CYP1A2 (unknown origin) at 10 uM relative to control. In kind it is ADME.

Series [8] is described as follows: Unbound fraction in human plasma at 2 uM. In kind it is ADME, cell-free.
Series [9] in a line: Clearance in human liver microsomes. In kind it is ADME, Microsome. For orientation: Liver microsomes are a subcellular fraction often used to study metabolism.
The target in another series is T4, CYP2C8 (Homo sapiens, UniProt P10632).
T4 sequence (P10632 whole entry): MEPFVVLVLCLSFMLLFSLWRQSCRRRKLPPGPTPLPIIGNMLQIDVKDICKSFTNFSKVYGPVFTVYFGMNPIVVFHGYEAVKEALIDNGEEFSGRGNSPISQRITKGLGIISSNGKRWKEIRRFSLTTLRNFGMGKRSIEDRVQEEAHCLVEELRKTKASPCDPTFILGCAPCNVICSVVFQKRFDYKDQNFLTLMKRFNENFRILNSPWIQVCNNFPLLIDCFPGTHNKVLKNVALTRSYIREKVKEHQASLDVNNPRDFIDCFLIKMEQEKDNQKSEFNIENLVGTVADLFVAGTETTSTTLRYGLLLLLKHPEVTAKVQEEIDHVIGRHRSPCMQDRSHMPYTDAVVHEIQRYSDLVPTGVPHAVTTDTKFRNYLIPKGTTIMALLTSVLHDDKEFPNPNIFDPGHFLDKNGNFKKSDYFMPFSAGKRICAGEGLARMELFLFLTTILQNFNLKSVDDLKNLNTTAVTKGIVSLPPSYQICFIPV
Description: Inhibition of CYP2C8 (unknown origin) at 10 uM relative to control. In kind it is ADME.

Sequence of CYP2C19 (P33261 whole entry): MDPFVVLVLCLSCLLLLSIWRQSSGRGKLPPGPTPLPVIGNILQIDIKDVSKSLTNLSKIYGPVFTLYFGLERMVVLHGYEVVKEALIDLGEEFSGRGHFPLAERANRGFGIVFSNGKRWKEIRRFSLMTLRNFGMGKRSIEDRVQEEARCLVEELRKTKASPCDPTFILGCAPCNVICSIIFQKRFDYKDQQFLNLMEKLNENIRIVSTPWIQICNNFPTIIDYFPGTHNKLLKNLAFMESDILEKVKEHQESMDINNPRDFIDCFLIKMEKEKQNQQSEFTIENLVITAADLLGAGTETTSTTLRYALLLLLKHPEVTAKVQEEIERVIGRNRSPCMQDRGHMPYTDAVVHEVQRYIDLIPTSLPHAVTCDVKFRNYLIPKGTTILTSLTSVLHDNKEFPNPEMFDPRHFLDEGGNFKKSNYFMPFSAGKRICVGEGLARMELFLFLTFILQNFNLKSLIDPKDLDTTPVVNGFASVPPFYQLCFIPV
Sequence of Voltage-gated inwardly rectifying potassium channel KCNH2 (Q12809 whole entry): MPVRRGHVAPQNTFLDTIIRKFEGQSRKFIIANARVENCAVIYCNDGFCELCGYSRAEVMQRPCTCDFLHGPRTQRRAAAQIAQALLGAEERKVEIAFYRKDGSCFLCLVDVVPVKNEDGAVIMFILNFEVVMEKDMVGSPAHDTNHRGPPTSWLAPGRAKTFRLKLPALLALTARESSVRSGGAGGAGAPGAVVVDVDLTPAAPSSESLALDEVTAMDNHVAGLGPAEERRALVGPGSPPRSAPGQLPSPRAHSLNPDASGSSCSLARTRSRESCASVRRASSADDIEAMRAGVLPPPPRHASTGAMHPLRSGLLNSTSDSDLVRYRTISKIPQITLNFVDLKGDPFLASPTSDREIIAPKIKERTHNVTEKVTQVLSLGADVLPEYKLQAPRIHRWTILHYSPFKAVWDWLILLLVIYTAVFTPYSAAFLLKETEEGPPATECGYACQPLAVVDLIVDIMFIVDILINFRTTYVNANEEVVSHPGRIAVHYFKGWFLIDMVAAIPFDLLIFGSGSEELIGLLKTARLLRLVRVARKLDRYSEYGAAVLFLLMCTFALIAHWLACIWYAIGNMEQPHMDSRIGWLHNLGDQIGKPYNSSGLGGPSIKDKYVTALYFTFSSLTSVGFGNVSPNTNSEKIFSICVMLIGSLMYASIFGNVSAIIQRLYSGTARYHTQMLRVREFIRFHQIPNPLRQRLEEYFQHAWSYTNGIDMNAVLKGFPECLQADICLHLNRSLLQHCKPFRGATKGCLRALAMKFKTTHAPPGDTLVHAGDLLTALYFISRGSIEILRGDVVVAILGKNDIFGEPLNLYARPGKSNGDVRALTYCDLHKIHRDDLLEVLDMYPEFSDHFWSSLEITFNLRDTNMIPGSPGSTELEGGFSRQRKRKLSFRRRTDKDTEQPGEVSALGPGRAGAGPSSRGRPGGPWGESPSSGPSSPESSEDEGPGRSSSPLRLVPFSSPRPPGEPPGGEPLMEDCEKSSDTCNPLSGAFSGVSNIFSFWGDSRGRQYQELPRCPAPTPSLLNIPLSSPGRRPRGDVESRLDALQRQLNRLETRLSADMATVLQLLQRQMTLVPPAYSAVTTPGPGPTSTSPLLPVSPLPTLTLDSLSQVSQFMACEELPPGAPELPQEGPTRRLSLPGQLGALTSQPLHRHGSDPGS
Sequence of Bromodomain-containing protein 2 (P25440 whole entry): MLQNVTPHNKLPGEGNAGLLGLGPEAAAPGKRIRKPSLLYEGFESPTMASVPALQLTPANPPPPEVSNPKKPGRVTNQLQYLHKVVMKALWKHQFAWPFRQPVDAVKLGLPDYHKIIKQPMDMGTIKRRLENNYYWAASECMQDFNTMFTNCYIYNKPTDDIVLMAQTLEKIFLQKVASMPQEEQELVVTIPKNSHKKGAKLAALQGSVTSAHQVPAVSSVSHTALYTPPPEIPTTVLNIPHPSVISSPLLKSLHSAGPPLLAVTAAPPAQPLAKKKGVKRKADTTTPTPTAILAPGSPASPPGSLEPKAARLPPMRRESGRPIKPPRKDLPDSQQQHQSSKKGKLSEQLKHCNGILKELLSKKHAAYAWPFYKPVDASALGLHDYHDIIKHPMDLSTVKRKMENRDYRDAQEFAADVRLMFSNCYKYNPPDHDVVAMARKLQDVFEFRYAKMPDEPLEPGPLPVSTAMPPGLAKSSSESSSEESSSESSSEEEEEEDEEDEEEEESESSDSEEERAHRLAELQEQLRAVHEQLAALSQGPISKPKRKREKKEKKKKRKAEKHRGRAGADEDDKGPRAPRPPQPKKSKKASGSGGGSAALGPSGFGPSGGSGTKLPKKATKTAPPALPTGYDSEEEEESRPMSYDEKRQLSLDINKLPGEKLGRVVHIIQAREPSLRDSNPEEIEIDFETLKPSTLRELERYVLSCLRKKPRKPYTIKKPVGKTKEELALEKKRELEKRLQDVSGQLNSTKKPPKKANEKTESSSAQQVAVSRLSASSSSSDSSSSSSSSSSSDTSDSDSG
Sequence of CYP3A4 (P08684 whole entry): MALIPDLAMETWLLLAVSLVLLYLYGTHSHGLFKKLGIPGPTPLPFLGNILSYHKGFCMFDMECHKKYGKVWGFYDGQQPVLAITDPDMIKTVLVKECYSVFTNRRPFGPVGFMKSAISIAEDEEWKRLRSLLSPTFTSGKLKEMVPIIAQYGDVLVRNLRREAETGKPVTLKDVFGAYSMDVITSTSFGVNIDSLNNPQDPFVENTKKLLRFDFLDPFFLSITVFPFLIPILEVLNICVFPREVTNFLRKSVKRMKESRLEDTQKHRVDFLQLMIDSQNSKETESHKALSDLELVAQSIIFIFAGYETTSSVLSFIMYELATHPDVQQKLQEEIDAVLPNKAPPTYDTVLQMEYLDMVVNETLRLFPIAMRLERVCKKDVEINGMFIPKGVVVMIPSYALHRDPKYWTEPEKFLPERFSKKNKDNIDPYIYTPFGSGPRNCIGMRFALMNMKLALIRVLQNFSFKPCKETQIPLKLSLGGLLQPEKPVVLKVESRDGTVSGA

For `COc1cc(OC)c2c(=O)cc(-c3cc(C)c(OC[C@H](O)CN4CCCCC4)c(C)c3)oc2c1`, the figures for the IC50 in series [1], in series [3] and in series [5] were 1100 nM, 845 nM and 520 nM, respectively. Besides, the inhibition result in series [2] is “Active”. Besides, in series [4], the inhibition amounted to 100%.
For the compound `COc1cc(OC)c2c(=O)cc(-c3cc(C)c(OC[C@H](O)CN4CCN(C)CC4)c(C)c3)oc2c1`, the inhibition at 10 µM against CYP2B6 amounted to 27%; against CYP3A4, 8.2%; against CYP2C19 it was 1.7%; against CYP1A2 it was 0%; on CYP2C8, 17%. Besides, the IC50 in series [6] was over 30000 nM. The results for the Fu in [7] and in series [8] were 12% and 17%, respectively. For the same compound, the CLH in [9] came to 5.6 µL/min/mg.

In general, IC50 refers to the midpoint of a concentration-inhibition curve. In general, inhibition refers to how much of the control response was suppressed.
